# Compound activity deposited in PubChem BioAssay by several laboratories.
# CaV13 ICDI inh: Disruptors of the CACNA1D IQ motif to Ca2+-dependent inactivation inhibitor domain association, primary screening, Förster resonance energy transfer in intact living …; inhibition, % at 12.3 µM; HEK cells, CFP/YFP FRET ICDI-IQ, plate reader, 10 min; percent FRET-ratio fall versus neutral wells; 340,000 tested, 0.098% active; AID 743397;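 active = mean replicate inhibition of at least 30% and at least 1% of replicates passing that level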;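 also: 0% = median of the neutral control wells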
# Efflux pump mplx: antifungal efflux pump inhibition, Nile Red retention; S. cerevisiae Candida pump triplex; 330,000 tested, 0.44% active; inhibition, % at 10 µM;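 active = plate passing quality check with inhibition over a set limit, or well fluorescence over plate mean plus 4 SD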;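 also: Nile Red retained in pooled yeast measured as flow cytometry median fluorescence; 0% = buffer negative control and 100% = Enniatin B positive control; higher means more Nile Red kept so more efflux inhibition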
# FN deposit inh: fibronectin deposition inhibition; AH1F fibroblasts, Alexa488-fibronectin deposition fluorescence, overnight; inhibition, % at 12.6 µM; 350,000 tested, 0.086% active;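 active = mean inhibition across replicates of 30% or more, regardless of how many single replicates reach that level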;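 also: positive control wells lacked labelled fibronectin entirely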
#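 test system = AH1F fibroblasts assembling fluorescent fibronectin matrix | quantity = 10000 AH1F cells per well | buffer or medium = DMEM plus 2% serum, read in PBS | doses = single dose, pinned | incubation = 1 h cell attachment, overnight exposure to compound and label | detection = fluorescence at 485 nm excitation, 525 nm emission | read-out basis = inhibition from reduced deposited-fibronectin fluorescence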
# SR-BI HDL uptake: inhibitors of mouse SR-BI mediated HDL lipid uptake. ldlA[mSR-BI] CHO cells, DiI-HDL uptake fluorescence, 3 h. inhibition, % at 12.5 µM. 320,000 tested, 0.96% active. Q61009;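 active = mean replicate inhibition of at least 70% and a set share of replicates each scoring 70 or more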;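 also: 0% = median of neutral control wells and 100% = median of positive control wells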
# Target sequence (Q61009 whole entry, looked up): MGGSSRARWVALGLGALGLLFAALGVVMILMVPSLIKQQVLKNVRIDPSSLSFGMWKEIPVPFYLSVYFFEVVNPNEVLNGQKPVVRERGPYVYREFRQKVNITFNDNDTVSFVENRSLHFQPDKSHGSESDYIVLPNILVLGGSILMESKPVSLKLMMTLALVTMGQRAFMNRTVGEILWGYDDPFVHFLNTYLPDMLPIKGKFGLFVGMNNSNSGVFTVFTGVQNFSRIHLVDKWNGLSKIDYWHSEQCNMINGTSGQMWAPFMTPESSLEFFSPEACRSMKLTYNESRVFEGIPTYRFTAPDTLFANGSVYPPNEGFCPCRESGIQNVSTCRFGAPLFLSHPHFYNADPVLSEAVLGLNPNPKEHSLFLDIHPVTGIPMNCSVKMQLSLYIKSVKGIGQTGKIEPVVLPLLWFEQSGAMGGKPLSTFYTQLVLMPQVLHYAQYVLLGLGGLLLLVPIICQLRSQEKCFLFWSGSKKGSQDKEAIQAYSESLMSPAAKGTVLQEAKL
# SR-BI uptake up: SR-BI HDL lipid transfer activation; activation, % at 12.5 µM; CHO ldlA[mSR-BI] cells, DiI-HDL uptake fluorescence, 3 h; 100 = double the neutral-control signal; 320,000 tested, 0.096% active;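 active = mean replicate activation of at least 60% and every replicate at or above 60%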;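 also: 0% = median plate neutral-control signal and 100% = twice that signal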
#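 system = CHO ldlA[mSR-BI] cells, LDL receptor-null, SR-BI overexpressing | medium = Ham's F12 with 0.5% BSA, HEPES 25 mM, pH 7.4 | probe or stimulus = DiI-HDL 10 µg/mL | compound dosing = single-point compound dose | incubation = compound exposure 3 h, 37 °C | technique = DiI fluorescence, bottom read | read-out = cell-associated DiI fluorescence as measure of HDL uptake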
# Active calls of the source: *; . = no result shown; + = active, no number. Hits are enriched below; roughly 1.2% of the tested compounds scored in any of these assays.
SMILES,CaV13 ICDI inh,Efflux pump mplx,FN deposit inh,SR-BI HDL uptake,SR-BI uptake up
CNC[C@H]1Oc2ccc(NC(C)=O)cc2C(=O)N(C)C[C@H]1C,.,.,-4,.,.
O=C(C1CCCC1)N1CC[C@H]2[C@H](CO)Nc3ccc(C4=CCCCC4)cc3[C@H]21,.,.,5,.,.
CC(C)c1ccc(-c2nc(N3CCCCCC3)nc3n[nH]c(N)c23)cc1,-4,0,-8,90*,-90
COc1ccc(CN(C2CCCC2)S(=O)(=O)c2ccc(-n3cnnn3)cc2)cc1,-4,0,7,32,-32
C[C@H]1CN([C@@H](C)CO)C(=O)Cc2cc(NC(=O)CCC(F)(F)F)ccc2O[C@H]1CN(C)Cc1ccc(-c2ccccc2)cc1,-4,0,0,-154,154*
CO[C@@H]1CN(C)C(=O)c2cc(NC(=O)Nc3cc(Cl)cc(Cl)c3)ccc2OC[C@H](C)NC[C@@H]1C,.,.,15,.,.
COC(=O)N/N=C/c1ccccc1OCc1ccccc1,-19,1,3,52,-52
CN(Cc1ccccc1)C(=O)c1cccc(NC(=O)Cc2ccc(NC(=O)C3CCCN(C(=O)C4CCCCC4)C3)cc2)c1 (configuration not stated),-10,.,8,75*,-75
COc1cc(C(=O)Nc2nnc(C3CC3)s2)ccc1OCc1c(C)noc1C,-6,0,-21,88*,-88
Cc1ccc(CS(=O)(=O)c2nc3c(c(N(C)C)n2)CCCC3)cc1,-4,0,-1,23,-23
Cc1cc(OCC(=O)Nc2nnc(C3CC3)s2)ccc1C(C)C,-2,0,-12,-5,5
COCC(=O)Nc1ccc2c(c1)C(=O)N(C)[C@H]1CC[C@@H](CC(=O)NCCc3ccccc3)O[C@H]1CO2,.,.,-18,.,.
CCOc1ccccc1NC(=O)c1cc(-c2ccccn2)nc2ccccc12,-6,0,.,75*,-75
Cc1cc(/C=C2\SC(=S)NC2=O)c(C)n1-c1cccc(O)c1,-15,0.8*,-2,.,.
Cc1ccc(Nc2c([N+](=O)[O-])c(=O)n(C)c3ccccc23)cc1C,-8,0,.,71*,-71
Cc1cccc2c(N=Nc3ccc(S(=O)(=O)Nc4ccc(Cl)cc4)cc3[N+](=O)[O-])c(O)[nH]c12,9,0,-4,97*,-97
O=[N+]([O-])c1ccc(-c2ccc(S(=O)(=O)N3CCOCC3)cc2)cc1,-1,0,-1,80*,-80
CC(=O)C1=CN(Cc2ccccc2)CCC1=O,-9,.,2,-245,245*
O=C(N/N=C/c1cccn1-c1ccc(O)cc1)c1cccc2ccccc12,-14,0,11,77*,-77
O=C(NC1CCCc2c1cnn2-c1ccc(F)cc1F)c1ccccn1 (configuration not stated),-16,0,12,-5,5
CC(C)NC(=O)N(C)C[C@@H]1Oc2ccc(NS(C)(=O)=O)cc2C(=O)N(C)C[C@H]1C,.,.,-17,.,.
N#CC1=C(N)Oc2cc(N)ccc2C1c1ccc(F)cc1F (configuration not stated),+,0,4,8,-8
COc1ccc(NC(=O)c2nc(S(=O)(=O)Cc3cccc(C)c3)ncc2Cl)c(OC)c1,-3,0,48*,-7,7
Cc1cccnc1Nc1nc(-c2ccc(O)cc2O)cs1,0,0,.,71*,-71
O=c1c2ccccc2nnn1Cc1cccc2ccccc12,-2,0,4,11,9
SMILES,CaV13 ICDI inh,Efflux pump mplx,FN deposit inh,SR-BI HDL uptake,SR-BI uptake up
N#C/C(=C\c1ccncc1)c1nc2ccccc2[nH]1,-7,.,.,9,-9
CO[C@H]1CN(C)C(=O)c2ccc(NC(=O)Nc3ccccc3F)cc2OC[C@H](C)NC[C@H]1C,.,.,-20,.,.
CO[C@@H]1CN(C)C(=O)c2cc(NC(=O)NC3CCCC3)ccc2OC[C@@H](C)NC[C@@H]1C,.,.,-11,.,.
COc1ccccc1Nc1nc(-c2sc(NC(=O)C(C)(C)C)nc2C)cs1,-10,0,1,85*,-85
CCN(CC)S(=O)(=O)c1cc(C(=O)NC2=NCCS2)ccc1Cl,-4,0,-8,74*,-74
O=C(CCc1ccccc1F)N1CCN(c2ccc(C(F)(F)F)cn2)CC1,-4,0,-5,-12,12
COc1ccc(S(=O)(=O)N2CCCOC2CNC(=O)C(=O)NCCCn2ccnc2)cc1OC (configuration not stated),3,0,-14,-71,71*
CO[C@@H]1CN(C)C(=O)c2cc(NC(=O)CC(F)(F)F)ccc2OC[C@H](C)N(C(=O)C2CCOCC2)C[C@H]1C,.,.,-5,.,.
